Results from ChEMBL document CHEMBL4219100, “Discovery of selective EGFR modulator to inhibit L858R/T790M double mutants bearing a N-9-Diphenyl-9H-purin-2-amine scaffold” (Bioorg Med Chem, 2018).

How the values were obtained:
[1] = tested on: A549; assay: Cytotoxicity against human A549 cells expressing wild-type EGFR/K-ras mutant after 72 hrs by MTT assay; format: cell-based; conditions: A549, 72 h
How it was run: (§1)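 Cells grown in MEM with 10% FBS; about 4×10^3 cells per well seeded and held 24 h at 37°C in 5% CO₂. Compounds then added and culture continued 72 h. MTT added ([…]) for 4 h at 37°C. Formazan dissolved in DMSO and absorbance read at 492 nm against 630 nm reference. Each compound tested three times per line; IC50 is the mean of at least three determinations.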

[2] = tested on: NCI-H1975; assay: Cytotoxicity against human NCI-H1975 cells expressing EGFR L858R/T790M double mutant after 72 hrs by MTT assay; format: functional, cell-based; conditions: NCI-H1975, 72 h; how it was run: as §1
[3] = tested on: HT-29; assay: Cytotoxicity against human HT-29 cells after 72 hrs by MTT assay; format: cell-based; conditions: HT-29, 72 h; how it was run: as §1
[4] = organism: Homo sapiens; assay: Selectivity ratio of IC50 for human A549 cells expressing wild-type EGFR/K-Ras mutant to IC50 for human NCI-H1975 cells expressing EGFR L858R/T790M double mutant
[5] = molecular target: Epidermal growth factor receptor (Homo sapiens, UniProt P00533); assay: Inhibition of recombinant human GST-tagged EGFR cytoplasmic domain (668 to 1210 residues) expressed in baculovirus expression system using FAM-labelled peptide as substrate pretreated for 10 mins followed by substrate addition measured after 1 hr by mobility shift assay
[6] = molecular target: Epidermal growth factor receptor (Homo sapiens, UniProt P00533, L858R/T790M); assay: Inhibition of recombinant human GST-tagged EGFR L858R/T790M double mutant cytoplasmic domain (668 to 1210 residues) expressed in baculovirus expression system using FAM-labelled peptide as substrate pretreated for 10 mins followed by substrate addition measured after 1 hr by mobility shift assay
[7] = molecular target: Epidermal growth factor receptor (Homo sapiens, UniProt P00533, T790M); assay: Inhibition of recombinant human GST-tagged EGFR T790M mutant cytoplasmic domain (668 to 1210 residues) expressed in baculovirus expression system using FAM-labelled peptide as substrate pretreated for 10 mins followed by substrate addition measured after 1 hr by mobility shift assay
[8] = organism: Homo sapiens; assay: Selectivity ratio of IC50 for recombinant human GST-tagged EGFR cytoplasmic domain (668 to 1210 residues) expressed in baculovirus expression system to IC50 for recombinant human GST-tagged EGFR L858R/T790M double mutant cytoplasmic domain (668 to 1210 residues) expressed in baculovirus expression system
How it was run: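 Caliper mobility-shift kinase assay in 50 mM HEPES pH 7.5, 0.0015% Brij35, 2 mM DTT. Five-point DMSO dilution series, in duplicate. Enzyme (EGFR form as appropriate) was preincubated with compound for 10 min at room temperature. FAM-labeled peptide plus ATP was added, then 1 h at 28°C. Stopped with EDTA buffer. Percent inhibition came from substrate conversion; ratio taken as WT IC50 over L858R/T790M IC50.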

Epidermal growth factor receptor (Homo sapiens, UniProt P00533), sequence (P00533 whole entry, the tested form may be a part): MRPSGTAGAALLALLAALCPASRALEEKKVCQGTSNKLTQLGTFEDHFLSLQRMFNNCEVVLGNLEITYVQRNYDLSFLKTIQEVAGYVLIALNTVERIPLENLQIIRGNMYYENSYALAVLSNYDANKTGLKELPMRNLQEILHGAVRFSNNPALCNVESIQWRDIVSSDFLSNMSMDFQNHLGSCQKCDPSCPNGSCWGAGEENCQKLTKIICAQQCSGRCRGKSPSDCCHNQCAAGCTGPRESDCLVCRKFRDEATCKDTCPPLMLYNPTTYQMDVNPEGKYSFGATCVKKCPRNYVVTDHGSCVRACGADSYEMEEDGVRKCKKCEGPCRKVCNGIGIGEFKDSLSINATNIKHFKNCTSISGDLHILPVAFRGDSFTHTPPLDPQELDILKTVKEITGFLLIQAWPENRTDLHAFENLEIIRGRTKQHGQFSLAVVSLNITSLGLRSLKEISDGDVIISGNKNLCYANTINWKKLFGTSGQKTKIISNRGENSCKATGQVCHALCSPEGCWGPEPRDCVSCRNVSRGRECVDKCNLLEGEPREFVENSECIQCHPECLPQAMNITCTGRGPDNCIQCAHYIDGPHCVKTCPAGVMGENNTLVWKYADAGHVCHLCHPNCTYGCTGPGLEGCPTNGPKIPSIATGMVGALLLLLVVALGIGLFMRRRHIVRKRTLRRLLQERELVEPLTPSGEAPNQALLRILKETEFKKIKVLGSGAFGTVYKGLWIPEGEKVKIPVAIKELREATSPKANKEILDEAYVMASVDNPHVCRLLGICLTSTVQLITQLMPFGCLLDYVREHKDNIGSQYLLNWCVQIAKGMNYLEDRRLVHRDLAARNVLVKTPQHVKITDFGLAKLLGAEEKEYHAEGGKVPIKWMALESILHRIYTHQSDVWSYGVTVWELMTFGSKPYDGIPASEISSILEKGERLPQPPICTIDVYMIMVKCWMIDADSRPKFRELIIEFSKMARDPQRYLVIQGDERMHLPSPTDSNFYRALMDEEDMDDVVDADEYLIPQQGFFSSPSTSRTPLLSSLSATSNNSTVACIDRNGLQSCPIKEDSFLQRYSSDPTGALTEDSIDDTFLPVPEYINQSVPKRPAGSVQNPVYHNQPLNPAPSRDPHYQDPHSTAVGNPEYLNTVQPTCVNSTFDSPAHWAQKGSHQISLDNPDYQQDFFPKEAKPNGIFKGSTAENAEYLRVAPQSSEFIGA
Epidermal growth factor receptor (Homo sapiens, UniProt P00533, L858R/T790M), sequence (P00533 25-1210 T790M/L858R limits assumed): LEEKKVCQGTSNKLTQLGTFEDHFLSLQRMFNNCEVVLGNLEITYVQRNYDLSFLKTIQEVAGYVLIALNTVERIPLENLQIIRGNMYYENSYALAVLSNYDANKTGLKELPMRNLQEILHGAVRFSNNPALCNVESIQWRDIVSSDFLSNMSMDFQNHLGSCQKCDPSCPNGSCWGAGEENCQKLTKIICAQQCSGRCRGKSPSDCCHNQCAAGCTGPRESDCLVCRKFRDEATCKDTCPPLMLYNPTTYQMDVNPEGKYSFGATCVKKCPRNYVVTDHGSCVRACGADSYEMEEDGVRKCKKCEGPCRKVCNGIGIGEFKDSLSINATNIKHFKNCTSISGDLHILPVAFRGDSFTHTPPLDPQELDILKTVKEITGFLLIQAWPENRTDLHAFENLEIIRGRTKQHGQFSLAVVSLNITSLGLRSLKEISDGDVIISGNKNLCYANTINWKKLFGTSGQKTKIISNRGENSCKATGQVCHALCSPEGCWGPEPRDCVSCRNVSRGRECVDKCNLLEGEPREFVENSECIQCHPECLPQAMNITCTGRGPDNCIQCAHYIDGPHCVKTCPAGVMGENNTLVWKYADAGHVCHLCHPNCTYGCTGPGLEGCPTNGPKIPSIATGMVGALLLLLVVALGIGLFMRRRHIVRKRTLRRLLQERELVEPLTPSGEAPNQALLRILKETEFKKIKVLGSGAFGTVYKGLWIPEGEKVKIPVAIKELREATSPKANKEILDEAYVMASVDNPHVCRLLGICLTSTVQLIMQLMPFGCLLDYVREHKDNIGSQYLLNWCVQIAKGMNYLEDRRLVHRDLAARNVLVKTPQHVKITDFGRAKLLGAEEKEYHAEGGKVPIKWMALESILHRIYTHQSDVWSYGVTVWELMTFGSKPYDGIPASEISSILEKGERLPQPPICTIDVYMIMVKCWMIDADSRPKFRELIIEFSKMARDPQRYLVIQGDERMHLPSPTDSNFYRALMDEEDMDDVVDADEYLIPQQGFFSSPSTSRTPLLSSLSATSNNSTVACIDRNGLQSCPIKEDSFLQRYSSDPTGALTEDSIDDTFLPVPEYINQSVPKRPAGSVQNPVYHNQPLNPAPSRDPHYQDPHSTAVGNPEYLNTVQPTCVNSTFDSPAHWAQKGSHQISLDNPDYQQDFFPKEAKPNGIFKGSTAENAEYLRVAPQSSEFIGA

C=CC(=O)Nc1cc(Nc2ncc3[nH]c(=O)n(-c4ccc(C(C)C)cc4)c3n2)c(OC)cc1N1CCOCC1
IC50 [1]: 1170 nM
IC50 [2]: 4040 nM
IC50 [3]: 1540 nM
Ratio IC50 [4]: < 1

C=CC(=O)Nc1cc(Nc2ncc3ncn(-c4ccc(I)cc4)c3n2)c(OC)cc1N(C)CCN(C)C
IC50 [1]: 8710 nM
IC50 [2]: 76 nM
IC50 [3]: 9520 nM
Ratio IC50 [4]: 115
IC50 [5]: 17 nM
IC50 ([6]; read-out: IC50): 3.5 nM
IC50 [7]: 4.7 nM
Ratio IC50 [8]: 4.9

C=CC(=O)Nc1cc(Nc2ncc3ncn(-c4ccc(F)cc4)c3n2)c(OC)cc1N(C)CCN(C)C
IC50 [1]: 420 nM
IC50 [2]: 61 nM
IC50 [3]: 12000 nM
Ratio IC50 [4]: 7
IC50 [5]: 18.2 nM
IC50 ([6]; read-out: IC50): 3.2 nM
IC50 [7]: 5.8 nM
Ratio IC50 [8]: 5.6

C=CC(=O)Nc1cc(Nc2ncc3ncn(-c4ccc(I)cc4)c3n2)c(OC)cc1N1CCOCC1
IC50 [1]: 1520 nM
IC50 [2]: 29800 nM
IC50 [3]: 35100 nM
Ratio IC50 [4]: < 1

C=CC(=O)Nc1cc(Nc2ncc3ncn(-c4ccc(Br)cc4)c3n2)c(OC)cc1N(C)CCN(C)C
IC50 [1]: 1150 nM
IC50 [2]: 140 nM
IC50 [3]: 1460 nM
Ratio IC50 [4]: 8

C=CC(=O)Nc1cc(Nc2ncc3ncn(-c4ccc(I)cc4)c3n2)c(OC)cc1N1CCN(C)CC1
IC50 [1]: 6310 nM
IC50 [2]: 7320 nM
IC50 [3]: 20700 nM
Ratio IC50 [4]: < 1

C=CC(=O)Nc1cc(Nc2ncc3ncn(C4CCCC4)c3n2)c(OC)cc1N(C)CCN(C)C
IC50 [1]: 2900 nM
IC50 [2]: 330 nM
IC50 [3]: 20800 nM
Ratio IC50 [4]: 9

C=CC(=O)Nc1cc(Nc2ncc3ncn(-c4ccc(C(C)C)cc4)c3n2)c(OC)cc1N1CCOCC1
IC50 [1]: 4230 nM
IC50 [2]: 5100 nM
IC50 [3]: 23000 nM
Ratio IC50 [4]: < 1

C=CC(=O)Nc1cc(Nc2ncc3ncn(-c4ccccc4)c3n2)c(OC)cc1N(C)CCN(C)C
IC50 [1]: 580 nM
IC50 [2]: 110 nM
IC50 [3]: 8080 nM
Ratio IC50 [4]: 58

C=CC(=O)Nc1cc(Nc2ncc3[nH]c(=O)n(-c4ccc(C(C)C)cc4)c3n2)c(OC)cc1N1CCN(C)CC1
IC50 [1]: 2050 nM
IC50 [2]: 2140 nM
IC50 [3]: 14300 nM
Ratio IC50 [4]: 1

C=CC(=O)Nc1cc(Nc2ncc3ncn(-c4ccccc4Cl)c3n2)c(OC)cc1N(C)CCN(C)C
IC50 [1]: 12600 nM
IC50 [2]: 1710 nM
IC50 [3]: 11300 nM
Ratio IC50 [4]: 7

C=CC(=O)Nc1cc(Nc2ncc3nc(Nc4ccccc4)n(C)c3n2)c(OC)cc1N(C)CCN(C)C
IC50 [1]: 6080 nM
IC50 [2]: 38 nM
IC50 [3]: 8700 nM
Ratio IC50 [4]: 160
IC50 [5]: 22.4 nM
IC50 ([6]; read-out: IC50): 2.7 nM
IC50 ([6]; read-out: pIC50 (converted)): 2.69 nM
IC50 [7]: 3.5 nM
Ratio IC50 [8]: 8.3

C=CC(=O)Nc1cc(Nc2ncc3ncn(-c4ccc(CC)cc4)c3n2)c(OC)cc1N(C)CCN(C)C
IC50 [1]: 1970 nM
IC50 [2]: 130 nM
IC50 [3]: 8180 nM
Ratio IC50 [4]: 16

C=CC(=O)Nc1cc(Nc2ncc3ncn(-c4ccc(C)cc4)c3n2)c(OC)cc1N(C)CCN(C)C
IC50 [1]: 360 nM
IC50 [2]: 140 nM
IC50 [3]: 9230 nM
Ratio IC50 [4]: 3

C=CC(=O)Nc1cc(Nc2ncc3nc(Nc4ccccc4)n(C(C)C)c3n2)c(OC)cc1N(C)CCN(C)C
IC50 [1]: 1420 nM
IC50 [2]: 46 nM
IC50 [3]: 4720 nM
Ratio IC50 [4]: 31
IC50 [5]: 41 nM
IC50 ([6]; read-out: IC50): 5.1 nM
Ratio IC50 [8]: 8

C=CC(=O)Nc1cc(Nc2ncc3ncn(-c4ccc(C(C)C)cc4)c3n2)c(OC)cc1N(C)CCN(C)C
IC50 [1]: 14500 nM
IC50 [2]: 74 nM
IC50 [3]: 15300 nM
Ratio IC50 [4]: 196
IC50 [5]: 25 nM
IC50 ([6]; read-out: IC50): 4.2 nM
Ratio IC50 [8]: 6

C=CC(=O)Nc1cc(Nc2ncc3ncn(-c4ccc(Cl)cc4)c3n2)c(OC)cc1N(C)CCN(C)C
IC50 [1]: 1860 nM
IC50 [2]: 85 nM
IC50 [3]: 7690 nM
Ratio IC50 [4]: 30
IC50 [5]: 15.6 nM
IC50 ([6]; read-out: IC50): 3.9 nM
IC50 [7]: 6.4 nM
Ratio IC50 [8]: 7

C=CC(=O)Nc1cc(Nc2ncc3ncn(-c4ccc(F)c(Br)c4)c3n2)c(OC)cc1N(C)CCN(C)C
IC50 [1]: 3020 nM
IC50 [2]: 35 nM
IC50 [3]: 3640 nM
Ratio IC50 [4]: 86
IC50 [5]: 10 nM
IC50 ([6]; read-out: IC50): 2.3 nM
Ratio IC50 [8]: 4.3

C=CC(=O)Nc1cc(Nc2ncc3ncn(-c4ccccc4F)c3n2)c(OC)cc1N(C)CCN(C)C
IC50 [1]: 5820 nM
IC50 [2]: 6720 nM
IC50 [3]: 9750 nM
Ratio IC50 [4]: < 1

C=CC(=O)Nc1cc(Nc2ncc3nc(Nc4ccccc4)n(C4CCCC4)c3n2)c(OC)cc1N(C)CCN(C)C
IC50 [1]: 780 nM
IC50 [2]: 230 nM
IC50 [3]: 11400 nM
Ratio IC50 [4]: 3

C=CC(=O)Nc1cc(Nc2ncc3ncn(-c4ccc(F)c(Cl)c4)c3n2)c(OC)cc1N(C)CCN(C)C
IC50 [1]: 5190 nM
IC50 [2]: 100 nM
IC50 [3]: 1610 nM
Ratio IC50 [4]: 35

C=CC(=O)Nc1cc(Nc2ncc3ncn(-c4ccc(OC)cc4)c3n2)c(OC)cc1N(C)CCN(C)C
IC50 [1]: 3330 nM
IC50 [2]: 160 nM
IC50 [3]: 1740 nM
Ratio IC50 [4]: 42

C=CC(=O)Nc1cc(Nc2ncc3ncn(-c4ccccc4Br)c3n2)c(OC)cc1N(C)CCN(C)C
IC50 [1]: 2090 nM
IC50 [2]: 1800 nM
IC50 [3]: 16200 nM
Ratio IC50 [4]: 1

C=CC(=O)Nc1cc(Nc2nccc(-c3cn(C)c4ccccc34)n2)c(OC)cc1N(C)CCN(C)C [OSIMERTINIB]
IC50 [1]: 870 nM
IC50 [3]: 650 nM

C=CC(=O)Nc1cc(Nc2ncc3ncn(-c4ccc(C(C)C)cc4)c3n2)c(OC)cc1N1CCN(C)CC1
IC50 [1]: 9250 nM
IC50 [2]: 1930 nM
IC50 [3]: 7690 nM
Ratio IC50 [4]: 5

C=CC(=O)Nc1cc(Nc2ncc3[nH]c(=O)n(-c4ccc(I)cc4)c3n2)c(OC)cc1N1CCOCC1
IC50 [1]: 18500 nM
IC50 [2]: 4310 nM
IC50 [3]: 19600 nM
Ratio IC50 [4]: 4

C=CC(=O)Nc1cc(Nc2ncc3ncn(-c4ccc(Cl)cc4Cl)c3n2)c(OC)cc1N(C)CCN(C)C
IC50 [1]: 11200 nM
IC50 [2]: 1610 nM
IC50 [3]: 20600 nM
Ratio IC50 [4]: 7

C=CC(=O)Nc1cc(Nc2ncc3[nH]c(=O)n(-c4ccc(I)cc4)c3n2)c(OC)cc1N(C)CCN(C)C
IC50 [1]: 1230 nM
IC50 [2]: 830 nM
IC50 [3]: 4820 nM
Ratio IC50 [4]: 15

C=CC(=O)Nc1cc(Nc2ncc3[nH]c(=O)n(-c4ccc(I)cc4)c3n2)c(OC)cc1N1CCN(C)CC1
IC50 [1]: 490 nM
IC50 [2]: 10400 nM
IC50 [3]: 39300 nM
Ratio IC50 [4]: < 1
